# Assay outcomes deposited in PubChem by several laboratories.
# PMI act satM6P: PMI (human) activation, high substrate | P34949 | coupled PMI enzyme assay, resazurin fluorescence, 20 min; hits give high values; 1 = untreated enzyme, 0 = substrate-free blank | activation factor at 20 µM | 0.34% of 190,000 active | AID 1216;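 active = activation factor of 2 or more at 20 µM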
# Target sequence (P34949 whole entry, looked up): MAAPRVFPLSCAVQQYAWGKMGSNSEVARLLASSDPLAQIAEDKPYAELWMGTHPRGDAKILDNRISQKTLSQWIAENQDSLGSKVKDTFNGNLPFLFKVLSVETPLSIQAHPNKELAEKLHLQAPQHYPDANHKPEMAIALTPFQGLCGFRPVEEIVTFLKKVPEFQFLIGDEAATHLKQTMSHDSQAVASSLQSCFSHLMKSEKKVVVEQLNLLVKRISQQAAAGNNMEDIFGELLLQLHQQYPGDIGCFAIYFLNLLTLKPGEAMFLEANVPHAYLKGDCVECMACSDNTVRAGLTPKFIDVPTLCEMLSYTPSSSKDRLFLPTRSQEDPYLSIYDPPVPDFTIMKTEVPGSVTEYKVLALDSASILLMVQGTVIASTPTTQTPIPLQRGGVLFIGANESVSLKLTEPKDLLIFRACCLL
#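 assay system = human phosphomannose isomerase with PGI, G6PDH, diaphorase coupling enzymes | quantity = 15 ng/mL PMI | incubation = enzyme reaction with compound 20 min at room temperature | medium = HEPES pH 7.4 buffer with MgCl2 and Tween-20 | compound dosing = one concentration, 20 µM, in 1% DMSO | measured by = Diaphorase-driven resazurin-to-resorufin fluorescence, excitation 544, emission 590 nm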
# PMI activator: increases human mannose-6-phosphate isomerase activity. P34949. purified human PMI, coupled resazurin fluorescence, 20 min; hits give high values; 1 = vehicle control, 0 substrate-free wells. activation factor at 20 µM. 0.005% of 190,000 active. AID 1214;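 active = activation factor of 2 or more at 20 µM, relative to plate controls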
# Diaph act CS: activates diaphorase or chemically reduces, flagging diaphorase assay artifacts; Diaphorase/resazurin coupled assay, resorufin fluorescence, 16 min; hits give high values; 1 = vehicle wells, 0 = NADH-free wells; activation factor at 20 µM; 0.005% of 190,000 active; AID 1229;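 active = diaphorase activity raised at least twofold by the compound at 20 µM; inactive = activation factor below 2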
#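 Material: Purified diaphorase enzyme from Clostridium kluyveri | Buffer or medium: 50 mM HEPES pH 7.4 with 4.542 mM MgCl2, 0.005% Tween 20 | Times: 16 min enzyme reaction, ambient temperature | Signal: Red resorufin fluorescence at 544/590 nm excitation/emission | Measure: Increased resorufin signal from activators or reducing compounds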
# L major viab: inhibitors of Leishmania major promastigote growth; 9% of 200,000 active; Leishmania major promastigotes, resazurin fluorescence viability; AID 1063; inhibition, % at 10 µM; in the data active = inhibition above about 50%;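 note: promastigotes grown with compound for 44 hours at 28 °C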
# WT yeast gro inh: growth inhibition of WT yeast, mitochondrial fusion screen; mitochondrial fusion phenotypic screen, WT strain; inhibition, % at 10 µM; 2.1% of 190,000 active; in the data active = inhibition above about 58%; tested in S. cerevisiae
# An asterisk follows results filed as active; nt = no result given. A selection: hits, their analogues and other compounds. The true share with any hit is near 10%.
SMILES,PMI act satM6P,PMI activator,Diaph act CS,L major viab,WT yeast gro inh
Clc1cnc(N/N=C/c2ccco2)c(Cl)c1,1.1,1.2,1,67*,42
CC(C)CNC(=O)CC(c1ccccc1)c1ccccc1,1,1,1,8,-16
CC(C)OC(=O)c1c(NC(=O)Cn2cnc([N+](=O)[O-])n2)sc2c1CCCC2,0.8,0.8,0.7,85*,11
O=C(Nc1ccc(Cl)cc1)N1CCC(c2nc(-c3ccccc3Cl)no2)CC1,1.1,1,0.9,9,64*
O=C1C2C3C=CC(C2C(=O)N1C1CCCCC1)C1C2C(=O)N(C4CCCCC4)C(=O)C2C31 (centres undefined),1,0.9,0.9,9,2
Cn1c(NNC(=O)C(c2ccccc2)c2ccccc2)cc(=O)n(C)c1=O,0.5,0.9,0.8,-5,11
Cc1ccccc1CSc1nc2n(n1)C(c1cccs1)C1=C(CCCC1=O)N2 (centres undefined),1,0.9,0.9,58*,-7
CCOC(=O)c1nnn(-c2ccccc2)c1C,0.9,1,1,-4,-17
CCC(=O)N(Cc1ccco1)c1nc(C(=O)Nc2ccc(Cl)cc2)c(C)s1,0.9,0.7,0.8,20,56
C[N+](C)(C)CCCNC(=O)c1ccc(/C=N/O)nc1,0.8,0.2,1,-8,1
CCOC(=O)C(CCCCOc1ccc([N+](=O)[O-])cc1)C(=O)OCC,0.9,0.9,0.9,2,34
COc1ccccc1NS(=O)(=O)c1cc(NC(=O)c2ccncc2)ccc1N1CCCC1,0.6,0.6,0.7,4,24
CC(C)N=C(NS(=O)(=O)c1ccc(Br)cc1)c1ccc(Cl)cc1,0.8,0.9,0.7,2,-4
CS(=O)(=O)c1nc(-c2ccccc2)c(-c2ccccc2)[nH]1,1.1,1,0.9,-6,-3
C=CCn1c(SCc2cc(=O)n3cc(C)ccc3n2)nnc1-c1cccc(C)c1,1,0.9,0.9,52*,17
Cc1ccccc1C(=O)NNC(=O)c1cc(N)cc([N+](=O)[O-])c1,1.1,1,1,-2,-9
O=C(CNCCC1=CCCCC1)Nc1ccc(N2CCCCCC2)cc1,0.8,0.8,1,85*,88
O=C1NCCCC2c3c(cc(Br)c(O)c3Br)OC12N1CCOCC1 (centres undefined),0.9,1,0.8,0,-5
CCN(CC(=O)Nc1ccc(OC)c(Cl)c1)CC(=O)NC(C)C,1,0.9,1,-6,-4
COc1cc(CNCc2ccncc2)cc(Br)c1OCc1ccccc1F,1,1,1,98*,8
COc1ccc(C(C)=O)cc1CSc1nc2ccccc2c(=O)n1-c1ccccc1,1,0.9,1.1,0,33
COCCn1c(SCC(=O)Nc2sccc2C(N)=O)nc2cc(Cl)ccc2c1=O,0.9,0.9,0.7,23,5
COC(=O)[C@@]1(Cc2ccc(F)cc2)[C@H]2c3cc(C(=O)N4CCCC4)n(CCO)c3C[C@H]2CN1C(=O)c1ccccc1,0.9,1,0.9,11,4
CCCC(=O)Nc1nnc(SCC(=O)NCc2ccco2)s1,0.9,1,0.9,-6,-6
N#CCCN1CCN(Cc2cc(-c3ccccc3)ccc2O)CC1,0.9,0.9,0.9,91*,-4
SMILES,PMI act satM6P,PMI activator,Diaph act CS,L major viab,WT yeast gro inh
COc1ccccc1NC(=O)CC1C(=O)NCCN1C(=O)Nc1ccc(Cl)c(Cl)c1 (centres undefined),1,0.9,0.9,67*,0
CCc1nc(C)cn1S(=O)(=O)c1ccc(Cl)c(Cl)c1Cl,0.9,0.6,0.9,97*,4
O=C(NCCc1ccccc1F)C1CCCN1S(=O)(=O)c1ccc2ccccc2c1 (centres undefined),0.9,0.9,0.8,57*,11
CN(C)S(=O)(=O)N1CCN(CC(O)COc2ccc(C(=O)c3ccccc3)cc2)CC1 (centres undefined),1,1,1,93*,18
Cc1cc(C(F)(F)F)nc(SCCN2CCOCC2)c1C#N,2.2*,1.7,1,-1,3
COc1ccc(-c2ccc(SCC(=O)c3ccc(F)cc3)nn2)cc1OC,1.1,1.2,1,63*,22
COC(=O)CN1C(=S)N(c2ccc(F)cc2)C(=O)C1CC(=O)Nc1ccccc1 (centres undefined),0.9,0.9,0.8,-11,-6
O=C(Oc1cncc(Cl)c1)c1ccco1,1,1.1,0.9,-4,-5
CC(=O)Nc1ccc(S(=O)(=O)Nc2cccc(NC(=O)c3ccco3)c2)cc1,1,1,0.9,14,nt
COc1cccc(/C=N/Nc2ncnc(Cl)c2N)c1O,1.1,1,0.9,100*,55
CCOc1ccc(C(C)NC(=S)NC2CCCCC2)cc1 (centres undefined),0.9,0.9,0.9,18,73*
O=C(Nc1cccc(NC(=O)c2cccs2)c1)c1ccco1,1,1,1,72*,-12
COC(=O)[C@@]1(Cc2ccc(OC)cc2)[C@H]2c3cc(C(=O)N4CCCC4)n(CCO)c3C[C@H]2CN1C(=O)c1ccccc1,0.9,1,0.9,0,2
CN(C)S(=O)(=O)c1ccc(C(=O)N2CCN(S(=O)(=O)c3cccs3)CC2)cc1,0.9,0.9,1,75*,-5
COc1ccc(-c2[nH]c(-c3ccc(C(=O)O)cc3)nc2-c2ccccc2)cc1,1,0.9,0.9,-4,-5
Cc1nn(-c2ccc(F)cc2)c(Cl)c1/C=N/NC(=O)c1cccc(S(=O)(=O)N2CCCC2)c1,1,0.9,1,55*,-5
O=C(NC1CCCCC1)C(c1cccnc1)N(CCc1ccccc1)C(=O)Cc1cccs1 (centres undefined),0.8,0.8,0.8,95*,-13
COc1ccc(/C=C2/C(=O)N(c3nc4ccccc4s3)N=C2CSc2ccc(Cl)cc2)cc1,1.2,1.1,0.9,100*,2
CCOC(=O)c1nnn(CC(=O)N2N=C(c3cccc4ccccc34)CC2c2ccccc2)c1C(=O)OCC (centres undefined),1,1.1,0.9,52*,-7
Cc1cccc(C(=O)NC(=S)NNC(=O)COc2c(C)cccc2C)c1,1,1,1,8,25
Cc1cc([N+](=O)[O-])nn1Cc1ccc(C(=O)N/N=C/c2ccc(O)cc2O)cc1,1.3,1.2,0.8,95*,-5
O=C(NCCc1ccccc1)C(=O)NCc1ccncc1,1.1,1.1,1.1,-6,-16
CCC(=O)c1ccc(OCC(=O)NCCc2ccccn2)cc1,1,1.1,1,-4,21
CCOc1cc(S(=O)(=O)Nc2cc(C)cc(C)c2)ccc1Cl,0.8,0.7,0.7,96*,29
